# Assay results from ChEMBL document CHEMBL4513216, “Probing the Open Global Health Chemical Diversity Library for Multistage-Active Starting Points for Next-Generation Antimalarials” (ACS Infect Dis, 2020).
# Experiment: Toxicity liver stage against HepG2, at 10uM
# Format: cell-based
# Set-up: test concentration 10 uM, cell line HepG2-A16-CD81EGFP
# Details: human, HepG2-A16-CD81EGFP cells; read-out: INHIBITION
# Method in brief: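 Uninfected HepG2-A16-CD81EGFP cells, 3 × 10^3 per well, 1536-well, plated on prespotted compound at 10 μM final, parasite-free screening media added to match infected plates; puromycin 10 μM positive, DMSO 0.5% negative; run in parallel with 48 h PbLuc assay at 37 °C, 5% CO2; viability by CellTiter-Glo luminescence, normalized to controls.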
row,SMILES,cytotoxicity at 10 µM
1,Cc1c(Cl)cccc1NC(=O)c1nc[nH]n1,-7.93%
2,CS(=O)(=O)c1ccc(O[C@H]2COCCN(C(=O)c3ccno3)C2)cc1,0.0962%
3,N#Cc1cccc(C(=O)Nc2ccc([C@@H](O)[C@H]3COCC(=O)N3)cc2)c1,-4.25%
4,O=C(c1cc(CC2(NC3CCCCC3)COC2)no1)N1CCCCC1,7.65%
5,CC(C)c1sc(Cl)nc1C(=O)N1CCN(c2ccccc2)CC1,-87.6%
6,COc1ccc(F)cc1S(=O)(=O)N1CCC(OC)CC1,-3.97%
7,CS(=O)(=O)C1CCN(S(=O)(=O)c2ccc(F)c(F)c2)CC1,-10.4%
8,COc1cc(N2C[C@H]3CN(C(=O)c4cnccn4)C[C@H]3C2)ncn1,-141%
9,COc1nn(C)c2c1CCCN(S(=O)(=O)c1cccs1)C2,-112%
10,CCNC(=O)N1CCC2(C1)c1ccccc1S(=O)(=O)N2CCOC (stereo not drawn),-151%
11,COC(=O)c1cc2c(OC)c(C)c(OC)cc2[nH]1,-12.8%
12,CN(C)CC(=O)N1CCOCC2(C1)CN(c1ccccc1)C(=O)CO2 (stereo not drawn),0.00964%
13,O=C(c1cscn1)N1C[C@@H]2[C@@H](C1)OCC(=O)N2CC1CCCC1,-10.2%
14,CCNC(=O)c1ncn2c1CN(C)S(=O)(=O)c1ccccc1-2,-10.1%
15,COC[C@H]1CCC[C@]12CN(C(=O)NCc1ccccc1)CCO2,-11.6%
16,CCN(CC)CCCNC(=O)C(C)n1cc(Br)cn1 (stereo not drawn),-3.33%
17,COCc1nc(N(C)C)ncc1C(=O)NC(C)C,12.8%
18,CC(C(=O)N1CCc2ccccc2C1)n1cc(Br)cn1 (stereo not drawn),-8.77%
19,O=C(c1ccccc1F)N1CCCC1Cn1c(=O)oc2ccccc21 (stereo not drawn),4.49%
20,O=C1N[C@H]2OCCC[C@H]2[C@H](c2ccc(C(=O)O)cc2)N1,-2.51%
21,CC(=O)Nc1ccc(CCC2(NC(=O)C3CCCO3)CCCCC2)cn1 (stereo not drawn),1.6%
22,Nc1nccnc1CC1CCCN(Cc2cccc3[nH]ccc23)C1 (stereo not drawn),0.994%

row,SMILES,cytotoxicity at 10 µM
1,Cc1cc(C2CCCN2C(=O)c2csc(-c3cnn(C)c3)n2)on1 (stereo not drawn),15.6%
2,CNC(=O)Cc1noc(-c2cc3c(s2)CCC(C)(C)C3)n1,3.57%
3,N#CCCN(CC1CCOC1)S(=O)(=O)c1c(F)cccc1Cl (stereo not drawn),-2.58%
4,CC(Oc1ccc(C(=O)NCCNS(C)(=O)=O)cn1)c1ccccc1 (stereo not drawn),7.44%
5,O=C(CCc1ccc(C(F)(F)F)cc1)N1CCCS1(=O)=O,4.37%
6,Cc1ccc(S(=O)(=O)N2CCOCC2C#N)cc1Br (stereo not drawn),6.08%
7,CNC(=O)C1CCCN1C(=O)NCCCc1cccc(F)c1 (stereo not drawn),2.75%
8,CC(CNC(=O)c1nnn(-c2ccccc2)c1C(F)(F)F)N(C)C (stereo not drawn),2.19%
9,CCNc1cc2c(nn1)CCN(C(=O)C1Cc3ccccc3S1)C2 (stereo not drawn),-1.4%
10,O=C(Cn1cccc2oc(=O)nc1-2)NCC1Cc2ccccc2O1 (stereo not drawn),-7.79%
11,CC(C)c1nc(C2CCCN(C(=O)CN(C)S(C)(=O)=O)C2)no1 (stereo not drawn),-0.304%
12,CN(CC(=O)N1CCN(c2cnccn2)CC1)c1ccc(Cl)cn1,-0.487%
13,Cc1nnc2n1CCN(C(=O)c1ccn(-c3cccc(F)c3)n1)C2,-144%
14,CCc1nnc2n1CCN(C(=O)c1cn(-c3ccccc3)nn1)C2,-141%
15,CC(C)c1ncncc1C(=O)NCCN1CCOCC1,-0.103%
16,Cc1cc(C(=O)NC2CCN(CC(N)=O)CC2)nn1C(C)(C)C,-5.22%
17,Cc1ccc(CNC(=O)NC(C)CCS(C)(=O)=O)cc1F (stereo not drawn),-146%
18,O=S(=O)(c1cccnc1)N1CCC(OCCCc2ccccc2)C1 (stereo not drawn),9.31%
19,CSCC(=O)NC1CCN(C(C)c2ccccc2)CC1 (stereo not drawn),3.63%
20,CCC(CNS(C)(=O)=O)Oc1ccccc1C (stereo not drawn),17.3%
21,CCN(C(=O)CN1CCC(c2ccccc2)C1)C1CC1 (stereo not drawn),9.4%
22,O=C(c1ccc(Sc2ccccn2)cc1)N1CCCSCC1,11.5%

row,SMILES,cytotoxicity at 10 µM
1,CC(CO)(NCc1noc(Cc2ccccc2)n1)C1CCCCC1 (stereo not drawn),-17.2%
2,CC(C)N(Cc1ccccn1)C(=O)CCOc1cccc(F)c1,4.58%
3,Cc1cccc(CN(Cc2ccccn2)S(=O)(=O)N(C)C)c1,-1.74%
4,CCOC(=O)NC1CCCN(Cc2ccc(-n3cncn3)c(C)c2)C1 (stereo not drawn),2.12%
5,Cc1nnc(SCCC(=O)N(C)Cc2c(F)cccc2Cl)[nH]1,1.69%
6,Cc1cc(NS(=O)(=O)c2cnc3onc(C)c3c2)no1,4.43%
7,O=C(c1cnc2[nH]c(=O)[nH]c(=O)c2c1)N1CCCC1C1CCCCC1 (stereo not drawn),-5.94%
8,CC(C)(CNC(=O)OC(C)(C)C)NC(=O)C1CC(=O)N(C2CC2)C1 (stereo not drawn),14.3%
9,COCCn1cc(C(=O)N2CCCC2c2cccc(F)c2)ccc1=O (stereo not drawn),-3.48%
10,Cc1cnc(NC(=O)N2CCCC2)s1,-13.6%
11,Cn1nc2c(cc1=O)CN(CC(=O)Nc1ccc(Cl)cn1)CC2,0.874%
12,CCCS(=O)(=O)NCc1cccnc1OCC,-7.87%
13,O=C(CN(Cc1ccccc1)CC1CCOCC1)Nc1nccs1,-13.5%
14,CCOc1ncccc1NC(=O)c1cc(C)c(C)s1,-2.96%
15,O=C(NC1CC1)N1C[C@@H]2CCN(C(=O)c3cscn3)[C@@H]2C1,-0.025%
16,Cc1nnc([C@@]23CCO[C@@H]2CCN(Cc2cccc4ccccc24)C3)o1,-103%
17,O=C(c1ncccn1)N1C[C@@H]2CN(Cc3cccnc3)CCO[C@@H]2C1,7.67%
18,Cc1ccc2c(c1)SCC(=O)N2CC(=O)N1CCCC1c1cc(C)on1 (stereo not drawn),1.28%
19,CSCC(=O)N1C[C@H](c2ccc(C)o2)[C@@H](N)C1,6.6%
20,CCOc1ccc2[nH]c(=O)c(CN3CCC(N4CCCC4)CC3)cc2c1,-7.83%
21,CCC1CN(Cc2nnc(C3CC3)o2)CCC(=O)N1Cc1ccccc1 (stereo not drawn),0.0723%
22,O=C(CCN1CCOC(C(F)(F)F)C1)NCc1ccc(Cl)cc1 (stereo not drawn),-9.93%

row,SMILES,cytotoxicity at 10 µM
1,O=C(O)C1CN(Cc2cccc(-c3ccccn3)c2)CCO1 (stereo not drawn),-10.5%
2,COc1nc2ccccc2cc1C1CC(=O)Nc2n[nH]c(C3CCC3)c21 (stereo not drawn),-13.5%
3,CCc1nccn1CCCNC(=O)c1cnn(-c2ccccc2OC)c1,-17.1%
4,FC(F)(F)c1ccnc(N2CCCN(Cc3ccccn3)CC2)n1,-3.5%
5,CCC(=O)N1CCCC(C(=O)N2CCN(c3cnn(C)c(=O)c3)CC2)C1 (stereo not drawn),3.98%
6,O=C(c1cccc(Cl)c1F)N1CCOC2(CNCCOC2)C1 (stereo not drawn),-2.06%
7,Cc1ccc(OCC(C)NS(C)(=O)=O)cc1 (stereo not drawn),14.8%
8,Cc1ccc2nc(C3CCCN3Cc3nnc(C)s3)[nH]c2c1 (stereo not drawn),-2.82%
9,Cc1cncc(C(=O)N2CCC(Cn3cc(-c4ccsc4)nn3)CC2)c1,-6.69%
10,CCCc1nc(C)cc(N2CCC3(CCC(=O)N(CC4CC4)C3)CC2)n1,14.9%
11,NC(=O)C1CCN(C(=O)c2ccn(-c3cccc(Cl)c3)n2)C1 (stereo not drawn),-0.433%
12,Cc1ccc(C(=O)NS(=O)(=O)c2cc(F)ccc2F)c(=O)[nH]1,-1.73%
13,O=C(NCCn1ccnc1)N1CCCC1c1ccc2c(c1)OCCO2 (stereo not drawn),-8.16%
14,CCn1ccnc1CN1CCN(CCC(=O)NC2CCCCC2)CC1,-12.3%
15,COc1c(C)cnc(CN2CCCC(Cn3nc(C)nc3C)C2)c1C (stereo not drawn),2.37%
16,Cc1n[nH]c(C2CN(C(=O)c3cc4c(s3)CCCC4)CCO2)n1 (stereo not drawn),-14.9%
17,Cc1cc(C(=O)N2CCN(Cc3ccsc3)CC2)c(C)n1C1CC1,-1.94%
18,Cc1ccc(CNC(=O)CN2CCCCC2Cn2cncn2)s1 (stereo not drawn),1.8%
19,Cn1cnc2c1CCN(CCCS(=O)(=O)c1ccccc1)C2,-7.54%
20,Cc1cnn(CC2CN(CCc3cccs3)CCO2)c1 (stereo not drawn),-14.2%
21,Cc1cc(C)n(CC2CN(CC(=O)NCc3ccccn3)CCO2)n1 (stereo not drawn),-5.07%
22,CS(=O)(=O)c1ccc(CNC(=O)N2CCC(c3ccccc3)CC2)cc1,-0.884%

row,SMILES,cytotoxicity at 10 µM
1,Cc1cnn(CC(C)NCc2ccc(-n3cccn3)cc2)c1 (stereo not drawn),1.44%
2,Cc1ccc(C(=O)NC2CCN(C(=O)Nc3ccccn3)CC2)o1,4.86%
3,CCc1ccc(C(=O)N2CCCC(c3noc(CC)n3)C2)o1 (stereo not drawn),-3.97%
4,Cc1c(C(=O)N2CCOCC2)n(C)c2ccc(Cl)cc12,-0.244%
5,CCNC(=O)[C@@H]1CCCN1[C@@H](C(=O)NC)c1ccccc1,7.77%
6,Cc1ccc2c(n1)N(CCn1cccn1)CCN(C(=O)CC1CC1)C2,-5.58%
7,Cc1noc(C)c1CN1C[C@H](OCC2CC2)[C@H]2OCCC[C@H]21,-14.9%
8,COCCNC(=O)[C@H]1C[C@@H]2CCN(Cc3ccncc3)C[C@H]2O1,2.6%
9,Cc1cccc(S(=O)(=O)N2CC[C@H]3CO[C@H](CN(C)C)[C@H]3C2)c1,-92.1%
10,O=C([C@@H]1C[C@H]2[C@H](CCN2Cc2nccs2)O1)N1CCOCC1,-8.66%
11,COCCN1C[C@@H]2CN(Cc3cccc(F)c3)CCC[C@]2(C(=O)O)C1,0.928%
12,O=C([C@H]1CC[C@@H]2[C@@H](CCN2Cc2nccs2)O1)N1CCOCC1,-0.891%
13,CN1CCC(c2nnc3ccc(C(=O)NC4CCCC4)cn23)C1 (stereo not drawn),-1.37%
14,COCC1CC2(CCN(Cc3ccoc3)CC2)CN1C(C)C (stereo not drawn),0.803%
15,O=C(NC1CCCC1)[C@H]1C[C@H]2OCC[C@H]2N(Cc2ccoc2)C1,-77.3%
16,O=C(c1ccc(F)cc1)N1CCN2C[C@H](OCc3ccccn3)C[C@H]2C1,2.8%
17,CNC(=O)[C@@H](c1ccccc1)N1CCC[C@H]1C(=O)NCc1cccnc1,2.38%
18,c1csc(CN2CCCn3cnc(COCC4CC4)c3C2)c1,-74.6%
19,COCCOCC1(CNCc2ccc(OC)cc2)C[C@@H](O)[C@@H](O)C1 (stereo partly drawn),-7.46%
20,Cc1cc(C(=O)NC2CCC3(CCC(=O)N3CC3CC3)CC2)no1 (stereo not drawn),-0.39%
